# Screens (PubChem)
# The list is not random: actives were taken first. Their share in the collection is about 1.8%.
# hiPSC survival: enhancers of single-cell hiPSC survival, primary screen, ATPlite luminescence; actives 0.044% (n = 360,000); 100% = ROCK inhibitor wells, 0% = DMSO; AID 602274, 2012; survival enhancement, % at 20 µM; in the data active means survival enhancement above about 18%;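 further: cells exposed to compounds for 16 hours before the ATP read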
# 697 NFkB inh: inhibitors of PMA/ionomycin-induced NF-kB reporter, 697 cells, primary screen, B-cell NF-kB inhibitor project, cell-based, luminescence, uHTS; 697 B-cell NF-kB luciferase reporter, 16 h; inhibition, % at 4 µM; actives 0.33% (n = 330,000); AID 435022, 2010; in the data active means inhibition above about 35%
# Jurkat NFkB inh: inhibitors of induced NF-kB luciferase reporter, primary screen, TCR NF-kB activation inhibitor project, cell-based, luminescence, uHTS. Jurkat, PMA/ionomycin-induced NF-kB luciferase reporter. inhibition, % at 4 µM. actives 0.53% (n = 330,000); in the data active means inhibition above about 50%
# Lipid droplet: inhibitors of hepatocyte lipid droplet formation, primary screen, imaging, high-throughput imaging, BODIPY stain; AML12 mouse hepatocytes, oleate lipid droplets; inhibition, % at 6.5 µM; actives 0.4% (n = 240,000); AID 1656, 2009;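 active means lipid droplet intensity inhibited by at least 50%, with more than 500 cells counted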
#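 System: AML12 hepatocytes (mouse). Probe or stimulus: oleic acid at 100 µM to induce lipid droplet formation. Times: overnight treatment with compound plus oleate. Detection: Image-based BODIPY and DAPI two-channel analysis. Evaluation: percent inhibition of filter-corrected integrated lipid droplet intensity per well.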
# TAG inh: inhibitors of triacylglycerol accumulation, primary screen, cell-based, uHTS, fluorescence, H9c2. H9c2 cells, Nile Red lipid (TAG) fluorescence; cells loaded with 200 µM oleic acid. inhibition, % at 12.5 µM. actives 0.66% (n = 230,000). AID 651582, 2012;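 active means pattern-corrected inhibition of lipid staining of at least 50% with the nuclear-stain viability signal not falling by more than 50%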;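 further: 0% = DMSO wells and 100% = triacsin C control wells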
# Gli-Sufu antag: Gli-Sufu pathway antagonists, primary screen, luciferase luminescence, Sufu-KO-LIGHT cells, uHTS. AID 588413, 2011. actives 0.74% (n = 340,000). inhibition, % at 5 µM. Sufu-KO-LIGHT fibroblasts, Gli luciferase reporter luminescence;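 active means inhibition above about 55%, limit read from the data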;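 further: 0% = DMSO-treated cells and 100% = wells with medium but no cells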
# Gli antag conf: Gli-SUFU pathway antagonists, confirmation, single concentration, luciferase luminescence, Sufu-KO-LIGHT cells | shares compounds with Gli-Sufu antag | AID 602428, 2012 | inhibition, % at 5 µM | Gli luciferase reporter | actives 40% (n = 2,500);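 active means mean inhibition at 5 µM reaching about 45%, limit read from the data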;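 further: plate controls were DMSO-treated cells for no effect and wells lacking cells for full effect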
# SufuKO cytotox: cytotoxicity in Sufu-KO-LIGHT cells, confirmation, cytotoxicity control for Gli-SUFU antagonist project, cell-based, ATP luminescence, single concentration. cytotoxicity, % at 5 µM. shares compounds with Gli-Sufu antag. actives 32% (n = 2,500);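 active means mean cytotoxicity at 5 µM above about 25%, limit read from the data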;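 further: cells exposed to compound overnight for roughly 16 to 18 hours; plate controls were DMSO wells with cells for no effect and medium without cells for full effect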
# Wnt3a counter: Wnt3a reporter signal inhibition, confirmation, counter-screen for Gli-SUFU antagonist project, Wnt-LIGHT cells, luminescence, single concentration; shares compounds with Gli-Sufu antag; Wnt3a-driven luciferase reporter; inhibition, % at 6.25 µM; actives 20% (n = 2,500); AID 651995, 2013;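 active means mean inhibition above about 25%, limit read from the data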
# TAG conf: triacylglycerol accumulation inhibitors, retest, confirmation, cell-based, single concentration, Nile Red fluorescence, H9c2 | shares compounds with TAG inh | H9c2 lipid accumulation; cells loaded with 200 µM oleic acid | inhibition, % at 12.5 µM | actives 71% (n = 990);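 active means mean inhibition across replicates of 40% or more; inactive means mean inhibition below 40%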;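 further: plate controls were DMSO only wells for no effect and Triacsin C treated wells for full effect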
# Active calls of the source: *; . = no result shown.
SMILES,hiPSC survival,697 NFkB inh,Jurkat NFkB inh,Lipid droplet,TAG inh,Gli-Sufu antag,Gli antag conf,SufuKO cytotox,Wnt3a counter,others
CCCCC1(CCC)C(=O)NC(=S)NC1=O,12.7,.,.,.,-6.2,3.8,.,.,.,
CCN(CC)P(=O)(NC(=O)C(Cl)(Cl)Cl)N(CC)CC.[Cl-].[Cl-].[Cl-].[Nd+3],-0.7,11.4,7.4,10.5,-2.4,-3.9,.,.,.,
Cc1ccc(-c2cc(-c3ccc(C)cc3)[n+](C)o2)cc1,-2.5,.,.,-90.4,.,82.7*,86.2*,30.1*,36.2*,
Cc1cccc(N2C(=O)NC(=O)/C(=C\c3cc(C)n(-c4sc5c(c4C#N)CCCC5)c3C)C2=O)c1C,2.1,1.3,-1.9,-6.4,-3.9,57.8*,50.0*,34.5*,-30.9,
CC1C(OC(=O)CCC(=O)NC(C)(C)CO)O[C@H]2OC3(C)CC[C@H]4[C@H](C)CCC1C24OO3 (stereo partly specified),-0.6,-0.4,1.2,-105.3,.,85.0*,86.0*,-2.2,24.8,
CCN(CC)C1=NC(=[N+](CC)CC)c2ccccc21,-3.8,-10.7,25.4,.,.,78.9*,80.1*,26.6*,39.2*,
COc1ccc(NC2=NCCCS2)cc1OC,-0.4,18.2,-18.4,-0.9,.,-4.7,.,.,.,
CN1CC[C@]2(c3cccc(O)c3)Cc3nc4ccccc4cc3C[C@H]2C1,.,.,.,-10.9,.,.,.,.,.,
COC(=O)C1=C(c2ccc(OCc3ccccc3)cc2)C[C@@H]2CC[C@H]1N2C(=O)NCc1ccc(OC)c(OC)c1,-3.5,-13.7,-5.0,.,52.5*,12.0,.,.,.,TAG conf=29.1
CC12CN3CCN(CC(C3)/C1=N/NC(N)=O)C2,-0.2,-1.8,-10.8,8.2,1.5,-3.1,.,.,.,
CCCCCC(=O)N[C@@H](c1ccccc1)[C@@H](O)C(=O)O[C@H]1C[C@@]2(O)[C@@H](OC(=O)c3ccccc3)C3[C@](C)(C(=O)[C@H](O)C(=C1C)C2(C)C)[C@@H](OC1OCC(O)C(O)C1O)C[C@H]1OC[C@@]31OC(C)=O (stereo partly specified),-5.7,-20.1,40.9,.,.,-6.0,.,.,.,
O=C1NC(=S)NC(=O)C1=Cc1ccc(Br)s1,-0.8,-3.2,-17.8,2.3,-2.1,1.8,.,.,.,
CC(C)CC1(CCc2ccccc2)C(=O)NC(=O)NC1=O,-0.4,.,.,.,-17.4,-2.3,.,.,.,
C(CCc1nn[nH]n1)CCc1nn[nH]n1,-1.0,0.0,16.6,4.3,.,-3.3,.,.,.,
COC(=O)C1=C(c2cc3ccccc3o2)C[C@@H]2CC[C@H]1N2C(=O)N1CCC(C)CC1,-1.8,-2.5,-2.1,.,-27.1,53.1,40.8,21.8,-3.4,
CCOC(=O)c1ccc(-[n+]2c(-c3ccccc3)cc(-c3ccccc3)cc2-c2ccccc2)cc1,.,-36.4,25.7,.,.,46.8,.,.,.,
CCN(CC)C(=O)c1ccc(NC(=O)CSc2nnnn2-c2cc(OC)ccc2OC)cc1,-2.8,-33.2,-13.1,4.2,.,70.3*,23.1,6.7,20.6,
Cc1cccc(-n2c(O)c(/C=C3/C(c4ccccc4)=Nc4ccccc43)c(=O)[nH]c2=O)c1,0.2,-92.6,44.9,-0.2,22.2,-42.0,.,.,.,
CCC12CN3CCN(CC(C3)/C1=N/NC(N)=O)C2,3.7,0.7,-1.9,-1.6,4.3,61.4*,18.4,-6.9,15.0,
COc1ccc(O)c2c(=O)c3c(OC)cc4c(c3oc12)C1C=COC1O4 (stereo unspecified),0.7,26.9,1.0,-0.7,.,60.2*,68.6*,37.2*,20.4,
COC(=O)C1=C(c2ccc3ccccc3c2)C[C@@H]2CC[C@H]1N2C,-2.8,3.5,-13.0,.,-23.1,0.9,.,.,.,
Cn1cccc1/C=C1/C(=O)NC(=O)N(Cc2ccccc2)C1=O,0.7,-53.7,15.6,-14.4,.,52.7,45.1*,38.4*,26.0*,
CC1=CC(O)C(O)C2(C)C1CC1OC(=O)C(O)C3C(C)C(O)C4(O)OCC13C42 (stereo unspecified),3.6,.,.,.,0.0,17.4,.,.,.,
O=[N+]([O-])NC1=NCN(Cc2ccco2)CN1Cc1ccco1,-0.9,14.5,-9.4,5.5,.,90.9*,13.7,16.0,-8.0,
O=C1NC(=O)C2(Cc3cc([N+](=O)[O-])ccc3N3CCN(C(=O)c4ccccc4)CC32)C(=O)N1 (stereo unspecified),2.7,14.6,4.3,3.3,.,7.5,.,.,.,
SMILES,hiPSC survival,697 NFkB inh,Jurkat NFkB inh,Lipid droplet,TAG inh,Gli-Sufu antag,Gli antag conf,SufuKO cytotox,Wnt3a counter,others
COc1ccc(C[C@@H]2c3cc(O)c(OC)cc3CCN2C)cc1O,2.8,-5.7,-8.0,-12.5,68.1*,3.6,.,.,.,TAG conf=9.5
CCCCCc1nc2c(c(=O)c3ccccc3n2C)c(=O)n1C1CCCCCC1,-1.0,6.7,8.7,10.8,.,51.5,36.5,23.9,-7.0,
O=C(C(=O)N1CCOCC1)c1cn(Cc2ccccc2)c2ccccc12,0.0,3.6,4.3,14.8,-1.3,-2.5,.,.,.,
C/C=C1/CN2[C@@H]3C4CO[C@@H]3c3c([nH]c5cc(OC)ccc35)[C@@H]2CC14 (stereo partly specified),1.5,7.2,5.7,.,.,4.7,.,.,.,
COc1cc2c3c(c1OC)Oc1ccc(cc1)C[C@H]1c4c(cc(OC)c(OC)c4Oc4ccc(cc4)C[C@@H]3N(C)CC2)CCN1C,-2.6,-27.3,8.5,.,86.5*,64.7*,20.4,-4.6,-0.6,
CC(=O)c1cn(CCCOc2ccccc2)c2ccccc12,-0.7,-22.8,10.1,-0.2,-6.1,50.3,18.9,7.1,-7.5,
COP(=O)(OC)C(O)C(Cl)(Cl)Cl (stereo unspecified),.,16.0,-2.3,-5.3,.,.,.,.,.,
CC(C)CC(NC(=O)CCCNC(=O)CCC(=O)OC1O[C@H]2OC3(C)CC[C@H]4[C@H](C)CCC(C1C)C24OO3)C(=O)O (stereo partly specified),-1.1,8.2,-21.3,-83.5,.,84.7*,78.5*,-7.7,15.4,
N#CCCn1cc(C(=O)Nc2ccc(F)cc2)c(-c2ccccc2)n1,0.0,10.6,7.8,-0.6,.,51.5,30.5,1.6,1.5,
O=C1c2cccc(N3CCNCC3)c2C2CCCCN12 (stereo unspecified),-0.8,.,.,.,.,.,.,.,.,
